What was measured:
[1] = Microsomal stability in CD1 mouse liver microsomes assessed as half life measured upto 60 mins in presence of NADPH by LC-MS analysis; conditions: CD1, mouse, liver microsomes
PC-3M = test: Antiproliferative activity against human PC-3M cells expressing PTB/GFP fusion protein assessed as reduction of nucleolar volume at 1 to 30 uM measured after 24 hrs by Nucleolar-id Green Detection based confocal microscopic analysis; assay type: functional, cell-based; conditions: dose 1-30 µM, DDE = dose-dependent effect
In short: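 PC-3M cells grown in RPMI 1640 with 10% FBS and penicillin/streptomycin, trypsinized at 70% confluence, and seeded at 2×10^5 cells/mL overnight at 37 °C, 5% CO₂. Medium replaced with compound or 1% DMSO for 24 h. Nucleoli stained with Nucleolar-ID Green and nuclei with Hoechst 33342, then imaged by confocal microscopy. Bright green objects in three images per condition normalized to nuclei count; vehicle set to 100.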

[2] = Cmax in female BALB/c mouse at 5 mg/kg, ip at 30 min by LC-MS/MS analysis; assay type: ADME, organism-based; set-up: time 30 min, dose 5 mg/kg, route ip; conditions: in vivo, 0.5 h
In short: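 Fed female BALB/c mice, about 6–8 weeks old and 25–30 g, received a single IP dose of 5 or 25 mpk in NMP/PEG400/HP-β-CD aqueous vehicle (0.5 mg/mL for the 5 mpk dose). Three mice per time point were sampled up to 48 h by retro-orbital bleed under isoflurane into K2EDTA. Plasma was spun at 2000 g, 4 °C, frozen at -80 °C, and assayed by LC/MS/MS.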

[3] = Clast in male C57BL/6 mouse at 50 mg/kg, ip at 48 hrs by LC-MS/MS analysis; conditions: in vivo
[4] = AUC (0 to 48 hrs) in female BALB/c mouse at 5 mg/kg, ip at 48 hrs by LC-MS/MS analysis; assay type: ADME, organism-based; set-up: time 48 hrs, dose 5 mg/kg, route ip; conditions: in vivo
In short: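 Fed female BALB/c mice, about 6–8 weeks old and 25–30 g, received a single IP dose. The vehicle was 5-10% NMP + 20% PEG400 + 70-75% (25% HP-β-CD in water), with the drug at 2.5/0.5 mg/mL. Blood was taken by retro-orbital puncture under isoflurane into K2EDTA tubes, 3 mice per time point, over 48 h. Plasma was prepared at 2000 g, 5 min, 4 °C, and measured by LC/MS/MS.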

K562 = test: Anticancer activity against human K562 cells assessed as cell growth inhibition; assay type: functional, cell-based; conditions: dose 1-100 µM, DDE = dose-dependent effect
RPMI-8226 = test: Anticancer activity against human RPMI-8226 cells assessed as cell growth inhibition; assay type: functional, cell-based; conditions: dose 1-100 µM, DDE = dose-dependent effect
SR = test: Anticancer activity against human SR cells assessed as cell growth inhibition; assay type: functional, cell-based; conditions: dose 1-100 µM, DDE = dose-dependent effect
NCI-H522 = test: Anticancer activity against human NCI-H522 cells assessed as cell growth inhibition; assay type: functional, cell-based; conditions: dose 1-100 µM, DDE = dose-dependent effect
COLO 205 = test: Anticancer activity against human COLO 205 cells assessed as cell growth inhibition; assay type: functional, cell-based; conditions: dose 1-100 µM, DDE = dose-dependent effect
HT-29 = test: Anticancer activity against human HT-29 cells assessed as cell growth inhibition; assay type: functional, cell-based; conditions: dose 1-100 µM, DDE = dose-dependent effect
SF-295 = test: Anticancer activity against human SF-295 cells assessed as cell growth inhibition; assay type: functional, cell-based; conditions: dose 1-100 µM, DDE = dose-dependent effect
MDA-MB-435 = test: Anticancer activity against human MDA-MB-435 cells assessed as cell growth inhibition; assay type: functional, cell-based; conditions: dose 1-100 µM, DDE = dose-dependent effect
UACC-257 = test: Anticancer activity against human UACC-257 cells assessed as cell growth inhibition; assay type: functional, cell-based; conditions: dose 1-100 µM, DDE = dose-dependent effect
IGROV-1 = test: Anticancer activity against human IGROV-1 cells assessed as cell growth inhibition; assay type: functional, cell-based; conditions: dose 1-100 µM, DDE = dose-dependent effect
OVCAR-3 = test: Anticancer activity against human OVCAR-3 cells assessed as cell growth inhibition; assay type: functional, cell-based; conditions: dose 1-100 µM, DDE = dose-dependent effect
OVCAR-4 = test: Anticancer activity against human OVCAR-4 cells assessed as cell growth inhibition; assay type: functional, cell-based; conditions: dose 1-100 µM, DDE = dose-dependent effect
OVCAR-8 = test: Anticancer activity against human OVCAR-8 cells assessed as cell growth inhibition; assay type: functional, cell-based; conditions: dose 1-100 µM, DDE = dose-dependent effect
786-0 = test: Anticancer activity against human 786-0 cells assessed as cell growth inhibition; assay type: functional, cell-based; conditions: dose 1-100 µM, DDE = dose-dependent effect
A498 = test: Anticancer activity against human A498 cells assessed as cell growth inhibition; assay type: functional, cell-based; conditions: dose 1-100 µM, DDE = dose-dependent effect
UO-31 = test: Anticancer activity against human UO-31 cells assessed as cell growth inhibition; assay type: functional, cell-based; conditions: dose 1-100 µM, DDE = dose-dependent effect
PC-3 = test: Anticancer activity against human PC-3 cells assessed as cell growth inhibition; assay type: functional, cell-based; conditions: dose 1-100 µM, DDE = dose-dependent effect
BT-549 = test: Anticancer activity against human BT-549 cells assessed as cell growth inhibition; assay type: functional, cell-based; conditions: dose 1-100 µM, DDE = dose-dependent effect
[5] = biological target: 5-hydroxytryptamine receptor 1B (Homo sapiens) (UniProt P28222); test: Binding affinity to 5-HT1B receptor (unknown origin) at 10000 nM by radioligand displacement assay relative to control
Chain of 5-hydroxytryptamine receptor 1B (Homo sapiens) (P28222 whole entry): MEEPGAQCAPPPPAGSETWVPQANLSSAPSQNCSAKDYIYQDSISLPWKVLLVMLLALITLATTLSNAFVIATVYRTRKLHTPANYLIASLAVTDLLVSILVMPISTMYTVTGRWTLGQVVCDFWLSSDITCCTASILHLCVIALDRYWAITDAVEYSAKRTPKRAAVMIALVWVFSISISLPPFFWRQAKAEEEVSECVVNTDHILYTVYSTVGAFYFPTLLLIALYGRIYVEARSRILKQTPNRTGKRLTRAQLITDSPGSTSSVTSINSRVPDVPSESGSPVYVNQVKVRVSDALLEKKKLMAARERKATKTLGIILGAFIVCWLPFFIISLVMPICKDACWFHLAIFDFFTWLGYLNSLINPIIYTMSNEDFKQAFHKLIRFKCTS

[6] = biological target: 5-hydroxytryptamine receptor 1E (Homo sapiens) (UniProt P28566); test: Binding affinity to 5-HT1E receptor (unknown origin) at 10000 nM by radioligand displacement assay relative to control
Chain of 5-hydroxytryptamine receptor 1E (Homo sapiens) (P28566 whole entry): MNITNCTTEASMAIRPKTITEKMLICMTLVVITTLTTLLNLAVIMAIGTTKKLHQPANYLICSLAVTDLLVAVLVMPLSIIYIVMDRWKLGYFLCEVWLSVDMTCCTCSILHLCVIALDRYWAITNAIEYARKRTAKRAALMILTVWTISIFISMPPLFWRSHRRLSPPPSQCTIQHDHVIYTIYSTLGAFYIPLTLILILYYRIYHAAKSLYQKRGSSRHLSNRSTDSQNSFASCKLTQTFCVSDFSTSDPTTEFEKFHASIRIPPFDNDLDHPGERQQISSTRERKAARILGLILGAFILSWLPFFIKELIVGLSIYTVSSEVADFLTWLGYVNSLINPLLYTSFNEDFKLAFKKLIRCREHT

[7] = biological target: 5-hydroxytryptamine receptor 2B (Homo sapiens) (UniProt P41595); test: Binding affinity to 5-HT2B receptor (unknown origin) at 10000 nM by radioligand displacement assay relative to control
Chain of 5-hydroxytryptamine receptor 2B (Homo sapiens) (P41595 whole entry): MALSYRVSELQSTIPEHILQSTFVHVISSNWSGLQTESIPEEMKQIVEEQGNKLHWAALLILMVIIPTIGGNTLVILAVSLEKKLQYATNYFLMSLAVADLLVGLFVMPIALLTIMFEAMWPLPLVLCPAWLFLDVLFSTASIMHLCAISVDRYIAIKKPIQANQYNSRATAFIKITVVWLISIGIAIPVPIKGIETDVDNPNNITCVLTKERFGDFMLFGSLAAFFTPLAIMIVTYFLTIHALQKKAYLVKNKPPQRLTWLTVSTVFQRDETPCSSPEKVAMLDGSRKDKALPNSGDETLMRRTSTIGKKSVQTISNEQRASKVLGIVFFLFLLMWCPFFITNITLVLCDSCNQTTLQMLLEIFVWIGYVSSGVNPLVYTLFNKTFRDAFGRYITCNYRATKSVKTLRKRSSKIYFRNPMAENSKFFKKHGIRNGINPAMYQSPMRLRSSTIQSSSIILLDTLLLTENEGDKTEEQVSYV

[8] = biological target: 5-hydroxytryptamine receptor 3A (Homo sapiens) (UniProt P46098); test: Binding affinity to 5-HT3 receptor (unknown origin) at 10000 nM by radioligand displacement assay relative to control
Chain of 5-hydroxytryptamine receptor 3A (Homo sapiens) (P46098 whole entry): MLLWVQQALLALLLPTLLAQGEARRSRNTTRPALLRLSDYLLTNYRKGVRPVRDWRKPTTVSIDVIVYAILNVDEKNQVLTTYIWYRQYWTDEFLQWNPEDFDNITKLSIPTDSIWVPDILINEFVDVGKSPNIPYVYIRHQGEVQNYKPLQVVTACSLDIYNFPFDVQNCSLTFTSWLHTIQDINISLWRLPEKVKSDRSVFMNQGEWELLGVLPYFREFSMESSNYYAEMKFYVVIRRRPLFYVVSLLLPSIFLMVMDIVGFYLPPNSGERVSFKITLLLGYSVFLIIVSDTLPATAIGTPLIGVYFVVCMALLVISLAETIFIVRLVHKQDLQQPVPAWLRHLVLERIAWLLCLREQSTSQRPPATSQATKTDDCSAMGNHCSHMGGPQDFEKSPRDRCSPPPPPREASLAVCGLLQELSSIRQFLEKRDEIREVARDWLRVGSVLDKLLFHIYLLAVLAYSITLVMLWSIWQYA

[9] = biological target: Beta-3 adrenergic receptor (Homo sapiens) (UniProt P13945); test: Binding affinity to beta3 receptor (unknown origin) at 10000 nM by radioligand displacement assay relative to control
Chain of Beta-3 adrenergic receptor (Homo sapiens) (P13945 whole entry, looked up): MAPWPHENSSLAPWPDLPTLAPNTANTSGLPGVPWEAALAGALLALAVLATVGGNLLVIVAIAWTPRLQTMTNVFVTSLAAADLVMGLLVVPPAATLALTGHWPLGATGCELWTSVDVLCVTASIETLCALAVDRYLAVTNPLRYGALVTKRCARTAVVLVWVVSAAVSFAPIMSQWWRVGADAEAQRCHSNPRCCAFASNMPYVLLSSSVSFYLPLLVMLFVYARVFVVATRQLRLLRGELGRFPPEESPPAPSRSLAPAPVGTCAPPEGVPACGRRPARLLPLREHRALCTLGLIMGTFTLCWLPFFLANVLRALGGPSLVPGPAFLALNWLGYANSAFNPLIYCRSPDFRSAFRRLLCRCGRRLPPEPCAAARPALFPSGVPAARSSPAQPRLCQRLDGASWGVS

[10] = biological target: Kappa-type opioid receptor (Homo sapiens) (UniProt P41145); test: Binding affinity to KOR receptor (unknown origin) at 10000 nM by radioligand displacement assay relative to control
Chain of Kappa-type opioid receptor (Homo sapiens) (P41145 whole entry): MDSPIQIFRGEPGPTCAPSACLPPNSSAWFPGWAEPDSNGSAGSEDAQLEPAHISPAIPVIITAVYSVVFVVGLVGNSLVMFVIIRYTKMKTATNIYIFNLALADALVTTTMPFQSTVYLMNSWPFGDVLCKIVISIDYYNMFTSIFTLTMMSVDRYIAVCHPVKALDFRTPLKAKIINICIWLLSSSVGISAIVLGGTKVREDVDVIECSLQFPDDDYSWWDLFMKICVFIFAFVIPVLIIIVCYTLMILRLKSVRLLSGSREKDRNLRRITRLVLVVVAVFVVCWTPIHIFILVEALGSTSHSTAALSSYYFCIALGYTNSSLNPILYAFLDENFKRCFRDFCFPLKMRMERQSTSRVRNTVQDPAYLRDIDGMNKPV

[11] = biological target: Muscarinic acetylcholine receptor M1 (Homo sapiens) (UniProt P11229); test: Binding affinity to M1 receptor (unknown origin) at 10000 nM by radioligand displacement assay relative to control
Chain of Muscarinic acetylcholine receptor M1 (Homo sapiens) (P11229 whole entry): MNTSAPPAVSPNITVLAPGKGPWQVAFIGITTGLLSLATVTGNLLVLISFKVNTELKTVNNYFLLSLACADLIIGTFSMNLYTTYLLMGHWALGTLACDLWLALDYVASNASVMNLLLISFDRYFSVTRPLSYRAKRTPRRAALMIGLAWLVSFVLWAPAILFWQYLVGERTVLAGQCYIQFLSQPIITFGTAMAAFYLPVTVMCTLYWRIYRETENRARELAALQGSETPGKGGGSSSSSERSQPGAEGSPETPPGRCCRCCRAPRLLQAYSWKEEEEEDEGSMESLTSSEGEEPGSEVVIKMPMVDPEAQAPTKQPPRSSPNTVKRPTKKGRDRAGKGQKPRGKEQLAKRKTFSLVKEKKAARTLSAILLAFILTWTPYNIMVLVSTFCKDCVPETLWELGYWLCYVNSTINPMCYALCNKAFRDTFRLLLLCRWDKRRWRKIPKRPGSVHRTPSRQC

[12] = biological target: Muscarinic acetylcholine receptor M2 (Homo sapiens) (UniProt P08172); test: Binding affinity to M2 receptor (unknown origin) at 10000 nM by radioligand displacement assay relative to control
Chain of Muscarinic acetylcholine receptor M2 (Homo sapiens) (P08172 whole entry): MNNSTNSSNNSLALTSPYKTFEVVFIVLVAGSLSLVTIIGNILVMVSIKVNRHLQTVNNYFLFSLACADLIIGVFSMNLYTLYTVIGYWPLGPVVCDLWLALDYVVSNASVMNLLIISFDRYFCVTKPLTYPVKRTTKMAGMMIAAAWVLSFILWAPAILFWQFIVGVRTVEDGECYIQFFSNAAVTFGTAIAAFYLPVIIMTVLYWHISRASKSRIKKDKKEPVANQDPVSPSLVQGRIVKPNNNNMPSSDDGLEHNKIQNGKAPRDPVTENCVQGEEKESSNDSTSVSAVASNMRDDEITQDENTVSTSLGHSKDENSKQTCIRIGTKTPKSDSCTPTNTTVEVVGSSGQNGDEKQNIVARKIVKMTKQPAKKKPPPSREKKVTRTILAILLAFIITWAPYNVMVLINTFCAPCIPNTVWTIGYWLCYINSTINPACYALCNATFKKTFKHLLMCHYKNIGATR

[13] = biological target: Muscarinic acetylcholine receptor M3 (Homo sapiens) (UniProt P20309); test: Binding affinity to M3 receptor (unknown origin) at 10000 nM by radioligand displacement assay relative to control
Chain of Muscarinic acetylcholine receptor M3 (Homo sapiens) (P20309 whole entry, looked up): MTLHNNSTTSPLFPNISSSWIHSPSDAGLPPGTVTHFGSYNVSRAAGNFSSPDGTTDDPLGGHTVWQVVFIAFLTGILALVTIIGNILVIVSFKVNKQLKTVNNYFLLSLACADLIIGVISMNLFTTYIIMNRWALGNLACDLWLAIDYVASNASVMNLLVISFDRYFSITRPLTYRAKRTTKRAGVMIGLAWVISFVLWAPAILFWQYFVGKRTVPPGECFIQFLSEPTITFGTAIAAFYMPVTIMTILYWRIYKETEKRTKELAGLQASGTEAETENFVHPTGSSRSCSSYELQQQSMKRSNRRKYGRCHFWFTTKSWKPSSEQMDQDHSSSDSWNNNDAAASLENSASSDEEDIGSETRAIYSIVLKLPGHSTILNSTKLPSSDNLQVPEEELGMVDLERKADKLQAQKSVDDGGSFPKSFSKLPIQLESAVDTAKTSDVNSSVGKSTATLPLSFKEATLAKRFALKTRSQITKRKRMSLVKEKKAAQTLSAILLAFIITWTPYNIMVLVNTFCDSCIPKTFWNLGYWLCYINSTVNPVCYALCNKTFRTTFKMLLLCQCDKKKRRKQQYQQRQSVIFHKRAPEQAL

[14] = biological target: Mu-type opioid receptor (Homo sapiens) (UniProt P35372); test: Binding affinity to MOR receptor (unknown origin) at 10000 nM by radioligand displacement assay relative to control
Chain of Mu-type opioid receptor (Homo sapiens) (P35372 whole entry): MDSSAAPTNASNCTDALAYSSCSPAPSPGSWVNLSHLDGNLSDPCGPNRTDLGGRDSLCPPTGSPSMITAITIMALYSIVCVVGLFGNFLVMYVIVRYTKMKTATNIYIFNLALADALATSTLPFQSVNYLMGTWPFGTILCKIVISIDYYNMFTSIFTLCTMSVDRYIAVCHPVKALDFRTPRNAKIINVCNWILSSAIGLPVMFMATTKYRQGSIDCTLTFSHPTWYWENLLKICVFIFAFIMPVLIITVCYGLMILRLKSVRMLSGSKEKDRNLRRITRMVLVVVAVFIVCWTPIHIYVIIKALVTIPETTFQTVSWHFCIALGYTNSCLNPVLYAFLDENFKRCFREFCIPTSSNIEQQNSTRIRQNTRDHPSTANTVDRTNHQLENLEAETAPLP

[15] = biological target: Sodium-dependent serotonin transporter (Homo sapiens) (UniProt P31645); test: Binding affinity to SERT receptor (unknown origin) at 10000 nM by radioligand displacement assay relative to control
[16] = biological target: Alpha-2C adrenergic receptor (Homo sapiens, UniProt P18825); test: Binding affinity to alpha2C receptor (unknown origin) by radioligand displacement assay
Chain of Alpha-2C adrenergic receptor (P18825 whole entry): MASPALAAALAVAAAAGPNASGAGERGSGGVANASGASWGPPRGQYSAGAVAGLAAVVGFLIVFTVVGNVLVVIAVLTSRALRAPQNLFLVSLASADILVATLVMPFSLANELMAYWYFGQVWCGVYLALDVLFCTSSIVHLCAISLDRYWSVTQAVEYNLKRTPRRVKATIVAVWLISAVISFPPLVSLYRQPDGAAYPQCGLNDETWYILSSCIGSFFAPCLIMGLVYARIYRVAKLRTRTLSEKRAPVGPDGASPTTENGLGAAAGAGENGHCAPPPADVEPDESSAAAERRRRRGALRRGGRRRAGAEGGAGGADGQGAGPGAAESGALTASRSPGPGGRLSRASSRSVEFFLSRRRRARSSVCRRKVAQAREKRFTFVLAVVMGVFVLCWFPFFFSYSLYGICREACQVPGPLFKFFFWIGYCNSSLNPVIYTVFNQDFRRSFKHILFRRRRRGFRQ

Histamine H1 receptor = Histamine H1 receptor (Homo sapiens, UniProt P35367); test: Binding affinity to H1 receptor (unknown origin) by radioligand displacement assay
[17] = mouse, in vivo, ip, 50 mg/kg, 0.5 h
[18] = mouse, in vivo, ip, 50 mg/kg, 48 h

N=c1c2c(-c3ccccc3)c(-c3ccccc3)n(Cc3ccccc3)c2ncn1[C@H]1CC[C@H](O)CC1 [ML-246]
half-life at 1 h [1]: 2 h | Activity (PC-3M): Dde | Cmax [2]: 910 nM | concentration at 48 h [3]: 1320 nM | AUC [4]: 6.08 µM·h | Activity (K562): Dde | Activity (RPMI-8226): Dde | Activity (SR): Dde | Activity (NCI-H522): Dde | Activity (COLO 205): Dde | Activity (HT-29): Dde | Activity (SF-295): Dde | Activity (MDA-MB-435): Dde | Activity (UACC-257): Dde | Activity (IGROV-1): Dde | Activity (OVCAR-3): Dde | Activity (OVCAR-4): Dde | Activity (OVCAR-8): Dde | Activity (786-0): Dde | Activity (A498): Dde | Activity (UO-31): Dde | Activity (PC-3): Dde | Activity (BT-549): Dde | Activity [5]: < 50% | Activity [6]: < 50% | Activity [7]: < 50% | Activity [8]: < 50% | Activity [9]: < 50% | Activity [10]: < 50% | Activity [11]: < 50% | Activity [12]: < 50% | Activity [13]: < 50% | Activity [14]: < 50% | Activity [15]: < 50% | Ki [16]: 1.21 µM | Ki (Histamine H1 receptor): 3.56 µM | Cmax [17]: 20300 nM | beta t1/2 [18]: 0.273 h
